In ChEMBL document CHEMBL1134847, “Development of orally active nonpeptidic inhibitors of human neutrophil elastase” (J Med Chem, 2001):
One block for each molecule: values may come before it.

How the values were obtained:
[1] = test system: Cricetinae gen. sp.; test: Inhibition of HNE-induced lung hemorrhage in hamsters after oral administration followed by intratracheal instillation of HNE (10 U/lung); format: functional
Method in brief: (§1)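 Hamsters (n = 6-10) were dosed orally 1 h before intratracheal instillation of HNE (10 U/lung). The read-out was inhibition of the HNE-induced lung hemorrhage.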

[2] = test system: Cricetinae gen. sp.; test: (§2) Inhibition of HNE-induced lung hemorrhage in hamsters after oral administration of 30 mg/kg followed by intratracheal instillation of HNE (10 U/lung); format: functional; method in brief: as §1
[3] = target: T1, Neutrophil elastase (Homo sapiens, UniProt P08246); test: Binding constant derived from inhibition of elastase catalyzed hydrolysis of synthetic substrate
T1 sequence (P08246 whole entry): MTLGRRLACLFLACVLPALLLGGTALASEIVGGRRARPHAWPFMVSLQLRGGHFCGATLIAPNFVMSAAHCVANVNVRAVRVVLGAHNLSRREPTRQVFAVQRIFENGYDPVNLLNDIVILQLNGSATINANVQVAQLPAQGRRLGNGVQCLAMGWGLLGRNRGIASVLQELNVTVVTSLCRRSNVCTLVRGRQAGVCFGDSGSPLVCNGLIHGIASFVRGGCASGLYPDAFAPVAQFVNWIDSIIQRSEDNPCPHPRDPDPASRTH

[4] = test system: Cricetinae gen. sp.; test: as §2; format: functional, Cricetulus griseus; method in brief: as §1
[5] = Half life after administering orally a dose of 3 mg/kg; format: ADME, organism-based; set-up: dose 3 mg/kg, route oral; details: rat, in vivo, po
Method in brief: (§3)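 Unchanged drug measured in plasma over 0–24 h after dosing. Cmax recorded over 0–24 h, with Tmax as the time of Cmax. Half-life determined over 6–24 h after dosing. Mean ± SD, n = 4.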

[6] = Pharmacokinetic parameter AUC was evaluated intravenous administration of 3 mg/kg; format: ADME, organism-based; set-up: dose 3 mg/kg, route intravenous; details: rat, in vivo
Method in brief: (§4)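 Oral dosing as a suspension in 0.5% CMC; intravenous dosing as a solution in 35% HP-β-CD. Unchanged drug measured in plasma over 0–24 h after dosing. AUC is the integrated area under the concentration versus time curve. Oral bioavailability is taken from the […]. Mean ± SD, n = 4 (n = 3 for some i.v. groups).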

[7] = Bioavailability was evaluated when a dose of 3 mg/kg was administered orally; format: ADME, organism-based; details: rat, in vivo, po; method in brief: as §4
[8] = Time of maximum concentration of the drug when administered orally a dose of 1 mg/kg to a fasting rat; format: ADME, organism-based; set-up: dose 1 mg/kg, route oral; details: in vivo, po; method in brief: as §3
[9] = Pharmacokinetic parameter AUC was evaluated when a dose of 3 mg/kg is administered orally to a fasting rat; format: ADME, organism-based; set-up: dose 3 mg/kg, route oral; details: in vivo, po
[10] = Maximum concentration of […] drug in plasma recorded in the period of 0-24 hr after administering orally a dose of 30 mg/kg; format: ADME, organism-based; set-up: dose 30 mg/kg, route oral; details: rat, po; method in brief: as §3
[11] = Pharmacokinetic parameter AUC was evaluated when a dose of 1 mg/kg is administered orally to a fasting rat; format: ADME, organism-based; set-up: dose 1 mg/kg, route oral; details: in vivo, po; method in brief: as §4
[12] = Half life after administering intravenously a dose of 3 mg/kg; details: rat, in vivo, iv
[13] = Half life after administering orally a dose of 3 mg/kg to a fasting rat; format: ADME, organism-based; set-up: dose 3 mg/kg, route oral; details: in vivo, po; method in brief: as §3
[14] = Half life after administering orally a dose of 10 mg/kg to a fasting rat; format: ADME, organism-based; set-up: dose 10 mg/kg, route oral; details: in vivo, po; method in brief: as §3
[15] = Time of maximum concentration of the drug when administered orally at dose of 3 mg/kg; format: ADME, organism-based; set-up: dose 3 mg/kg, route oral; details: rat, in vivo, po; method in brief: as §3
[16] = Bioavailability was evaluated when a dose of 3 mg/kg was administered orally to a fasting rat; format: ADME, organism-based; details: in vivo, po; method in brief: as §4
[17] = Maximum concentration of […] drug in plasma recorded in the period of 0-24 hr after administering orally a dose of 10 mg/kg to a fasting rat; format: ADME, organism-based; set-up: dose 10 mg/kg, route oral; details: po; method in brief: as §3
[18] = Half life after administering orally a dose of 30 mg/kg; format: ADME, organism-based; set-up: dose 30 mg/kg, route oral; details: rat, in vivo, po; method in brief: as §3
[19] = Pharmacokinetic parameter AUC was evaluated when a dose of 3 mg/kg is administered orally; format: ADME, organism-based; set-up: dose 3 mg/kg, route oral; details: rat, in vivo, po
[20] = Maximum concentration of […] drug in plasma recorded in the period of 0-24 hr after administering orally a dose of 3 mg/kg; format: ADME, organism-based; set-up: dose 3 mg/kg, route oral; details: rat, po; method in brief: as §3
[21] = Time of maximum concentration of the drug when administered orally a dose of 3 mg/kg to a fasting rat; format: ADME, organism-based; set-up: dose 3 mg/kg, route oral; details: in vivo, po; method in brief: as §3
[22] = Pharmacokinetic parameter AUC was evaluated when a dose of 10 mg/kg is administered orally to a fasting rat; format: ADME, organism-based; set-up: dose 10 mg/kg, route oral; details: in vivo, po; method in brief: as §4
[23] = Maximum concentration of […] drug in plasma recorded in the period of 0-24 hr after administering orally a dose of 1 mg/kg to a fasting rat; format: ADME, organism-based; set-up: dose 1 mg/kg, route oral; details: po; method in brief: as §3
[24] = Pharmacokinetic parameter AUC was evaluated when a dose of 30 mg/kg is administered orally; format: ADME, organism-based; set-up: dose 30 mg/kg, route oral; details: rat, in vivo, po; method in brief: as §4
[25] = Time of maximum concentration of the drug when administered orally a dose of 10 mg/kg to a fasting rat; format: ADME, organism-based; set-up: dose 10 mg/kg, route oral; details: in vivo, po; method in brief: as §3
[26] = Maximum concentration of […] drug in plasma recorded in the period of 0-24 hr after administering orally a dose of 3 mg/kg to a fasting rat; format: ADME, organism-based; set-up: dose 3 mg/kg, route oral; details: po; method in brief: as §3
[27] = Half life after the administered orally a dose of 1 mg/kg to a fasting rat; format: ADME, organism-based; set-up: dose 1 mg/kg, route oral; details: in vivo, po; method in brief: as §3
[28] = Time of maximum concentration of the drug when administered orally a dose of 30 mg/kg; format: ADME, organism-based; set-up: dose 30 mg/kg, route oral; details: rat, in vivo, po; method in brief: as §3

Structure (SMILES): Cc1cccc(Cc2nnc(C(=O)[C@@H](NC(=O)Cn3c(-c4ccc(F)cc4)ncc(N)c3=O)C(C)C)o2)c1
ED50 [1]: 13 mg/kg

Structure (SMILES): CC(C)[C@H](NC(=O)Cn1c(-c2cccnc2)ncc(N)c1=O)C(=O)c1nnc(C(C)(C)C)o1
inhibition in vivo at 30 mg/kg [2]: 6%

Structure (SMILES): CC(C)[C@H](NC(=O)Cn1c(-c2ccc(F)cc2)nccc1=O)C(=O)c1nnc(C(C)(C)C)o1
ED50 [1]: 6.8 mg/kg

Ki [3]: 4280 nM
Structure (SMILES): CC(C)[C@H](NC(=O)COc1cccc(-c2ccccc2)n1)C(=O)c1nnc(C(C)(C)C)o1
inhibition in vivo at 30 mg/kg [2]: 28%

Structure (SMILES): CC(C)C(NC(=O)Cn1c(-c2ccc(F)cc2)ncc(N)c1=O)C(=O)c1nnc(C(C)(C)C)o1 (stereo not drawn)
ED50 [1]: 10 mg/kg

Ki [3]: 5.1 nM
Structure (SMILES): CC(C)[C@H](NC(=O)[C@@H]1Cc2ccccc2N1C(=O)[C@@H](NC(=O)c1cccnc1)C(C)C)C(=O)c1nnc(C(C)(C)C)o1
inhibition in vivo at 30 mg/kg [2]: 36%

Structure (SMILES): CC(C)[C@H](NC(=O)Cn1c(-c2ccc(F)cc2)ncc(N)c1=O)C(=O)c1nnc(Cc2ccccc2)o1
inhibition in vivo at 30 mg/kg [2]: 53%

Structure (SMILES): CC(C)C(NC(=O)Cn1c(-c2ccc(F)cc2)ncc(N)c1=O)C(=O)C(F)(F)F (stereo not drawn)
ED50 [1]: 7.5 mg/kg

Structure (SMILES): CC(C)c1nnc(C(=O)[C@@H](NC(=O)Cn2c(-c3ccc(F)cc3)ncc(N)c2=O)C(C)C)o1
inhibition in vivo at 30 mg/kg [4]: 79%

Structure (SMILES): CC(C)[C@H](NC(=O)Cn1c(-c2ccccc2)nccc1=O)C(=O)c1nnc(C(C)(C)C)o1
ED50 [1]: 4 mg/kg

Structure (SMILES): CC(C)[C@H](NC(=O)Cn1c(-c2ccc(F)cc2)ncc(N)c1=O)C(=O)c1nnc(-c2ccccc2)o1
inhibition in vivo at 30 mg/kg [4]: 9%

Structure (SMILES): CC(C)[C@H](NC(=O)Cn1c(-c2ccccc2)nccc1=O)C(=O)c1nnc(C2(C)CC2)o1
ED50 [1]: 6.6 mg/kg

Structure (SMILES): CC(C)[C@H](NC(=O)Cn1c(-c2ccc(F)cc2)ncc(N)c1=O)C(=O)c1nnc(-c2cccnc2)o1
inhibition in vivo at 30 mg/kg [2]: 0%

Structure (SMILES): CCCCc1nnc(C(=O)[C@@H](NC(=O)Cn2c(-c3ccc(F)cc3)ncc(N)c2=O)C(C)C)o1
inhibition in vivo at 30 mg/kg [2]: 63%

half-life [5]: 5 h | AUC [6]: 1930 ng·h/mL | bioavailability [7]: 39.4% | Tmax [8]: 0.31 h | AUC [9]: 976 ng·h/mL | Cmax [10]: 527 ng/mL | AUC [11]: 230 ng·h/mL | half-life [12]: 3 h | half-life [13]: 4.5 h | half-life [14]: 7.4 h | Tmax [15]: 1.1 h | bioavailability [16]: 50.5% | Cmax [17]: 351 ng/mL | half-life [18]: 8.7 h | AUC [19]: 760 ng·h/mL | Cmax [20]: 174 ng/mL | Tmax [21]: 0.63 h | AUC [22]: 2130 ng·h/mL | Cmax [23]: 115 ng/mL | AUC [24]: 3050 ng·h/mL | Tmax [25]: 0.31 h | Cmax [26]: 257 ng/mL | half-life [27]: 5.1 h | Tmax [28]: 0.44 h
Structure (SMILES): CC(C)C(NC(=O)Cn1c(-c2ccccc2)ncc(N)c1=O)C(=O)c1nnc(C(C)(C)C)o1 (stereo not drawn)
ED50 [1]: 5.1 mg/kg

Structure (SMILES): CC(C)[C@H](NC(=O)CN1C(=O)N[C@H](C(C)C)C1=O)C(=O)c1nnc(C(C)(C)C)o1
inhibition in vivo at 30 mg/kg [2]: 0%

Structure (SMILES): CC(C)[C@H](NC(=O)Cn1c(-c2ccc(F)cc2)nccc1=O)C(=O)c1nnc(C2(C)CC2)o1
ED50 [1]: 5.5 mg/kg
